Experimental data taken from ChEMBL document CHEMBL1140443, “Inhibitors of apoptosis in lymphocytes: synthesis and biological evaluation of compounds related to pifithrin-alpha” (J Med Chem, 2005).

Tests used:
Mus musculus [1] = organism: Mus musculus; test: Average percent survival of C57Bl/6 mice thymocytes from Dexamethasone (5 uM) induced apoptosis at 10 uM
Mus musculus [2] = organism: Mus musculus; test: Concentration required to inhibit dexamethasone-induced death of mice thymocytes; format: functional, organism-based
Procedure, shortened: (§1)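 Thymocytes from young C57Bl/6 mice, cultured at 37 °C in 5% CO2 in RPMI 1640 with 10% FBS and penicillin/streptomycin, plated at 10⁷ cells/mL. Cells were preincubated 30 min with graded compound concentrations (DMSO stock), then given 5 μM dexamethasone for 6 h. Cells were stained 30 min with 40 nM DiOC6 and 5 μg/mL PI and read by flow cytometry; DiOC6-high/PI-low cells were scored viable. EC50 was taken from a nonlinear one-site fit, with its 95% confidence interval.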

[3] = Concentration for 95% confidence interval (CI) in dexamethasone-induced mice thymocytes; range 3.95-5.75 uM; format: functional, Mus musculus
Procedure, shortened: as §1

[4] = Concentration for 95% confidence interval (CI) in dexamethasone-induced mice thymocytes; range 1.45-2.80 uM; format: functional, Mus musculus
Procedure, shortened: as §1

[5] = Concentration for 95% confidence interval (CI) in dexamethasone-induced mice thymocytes; range 2.95-5.88 uM; format: functional, Mus musculus
Procedure, shortened: as §1

[6] = Concentration for 95% confidence interval (CI) in dexamethasone-induced mice thymocytes; range 6.02-8.76 uM; format: functional, Mus musculus
Procedure, shortened: as §1

[7] = Concentration for 95% confidence interval (CI) in dexamethasone-induced mice thymocytes; range 8.49-12.32 uM; format: functional, Mus musculus
Procedure, shortened: as §1

[8] = Concentration for 95% confidence interval (CI) in dexamethasone-induced mice thymocytes; range 0.95-1.57 uM; format: functional, Mus musculus
Procedure, shortened: as §1

[9] = Concentration for 95% confidence interval (CI) in dexamethasone-induced mice thymocytes; range 4.61-7.00 uM; format: functional, Mus musculus
Procedure, shortened: as §1

[10] = Concentration for 95% confidence interval (CI) in dexamethasone-induced mice thymocytes; range 2.78-5.16 uM; format: functional, Mus musculus
Procedure, shortened: as §1

[11] = Concentration for 95% confidence interval (CI) in dexamethasone-induced mice thymocytes; range 3.07-5.28 uM; format: functional, Mus musculus
Procedure, shortened: as §1

[12] = Concentration for 95% confidence interval (CI) in dexamethasone-induced mice thymocytes; range 2.86-6.89 uM; format: functional, Mus musculus
Procedure, shortened: as §1

[13] = Concentration for 95% confidence interval (CI) in dexamethasone-induced mice thymocytes; range 3.26-8.82 uM; format: functional, Mus musculus
Procedure, shortened: as §1

[14] = Concentration for 95% confidence interval (CI) in dexamethasone-induced mice thymocytes; range 4.08-13.75 uM; format: functional, Mus musculus
Procedure, shortened: as §1

[15] = Concentration for 95% confidence interval (CI) in dexamethasone-induced mice thymocytes; range 4.64-7.91 uM; format: functional, Mus musculus
Procedure, shortened: as §1

[16] = Concentration for 95% confidence interval (CI) in dexamethasone-induced mice thymocytes; range 3.86-13.70 uM; format: functional, Mus musculus
Procedure, shortened: as §1

[17] = Concentration for 95% confidence interval (CI) in dexamethasone-induced mice thymocytes; range 2.78-34.83 uM; format: functional, Mus musculus
Procedure, shortened: as §1

Structure (SMILES) | Survival (Mus musculus [1]) | also measured
Cc1ccc(-c2cn3c(n2)sc2cc(N)ccc23)cc1 | 27% | –
[N-]=[N+]=Nc1ccc(-c2cn3c4c(sc3n2)CCCC4)cc1 | 50% | –
Oc1ccc(-c2cn3c4c(sc3n2)CCCC4)cc1 | 21% | –
Cc1ccc(C(=O)CSc2nc3ccccc3[nH]2)cc1 | 15% | –
FC(F)(F)c1ccc(-c2cn3c4c(sc3n2)CCCC4)cc1 | 27% | –
Cc1ccc(-c2csc3nc4ccccc4n23)cc1 | 48% | –
Cc1ccc(C(=O)Cn2ccsc2=N)cc1 | 27% | –
Cc1ccc(S(=O)(=O)Nc2nc3ccccc3s2)cc1 | 26% | –
N#Cc1ccc(-c2cn3c4c(sc3n2)CCCC4)cc1 | 21% | –
Cc1ccc(C(=O)Cn2c(=O)oc(=O)c3ccccc32)cc1 | 28% | –
c1ccc2cc(-c3ccc(-c4cn5c6c(sc5n4)CCCC6)cc3)ccc2c1 | 57% | EC50 (Mus musculus [2]): 4.77 µM; CI [3]: 5.75 µM
Cc1ccc(-c2nc3sc4ccccc4n3c2Br)cc1 | 24% | –
Cc1ccc(-c2cn3c4c(sc3n2)CCCC4)cc1 | 54% | EC50 (Mus musculus [2]): 2.01 µM; CI [4]: 2.8 µM
Cc1ccc(-c2cn3c(n2)sc2cc(Br)ccc23)cc1 | 39% | –
Cc1ccc(C(=O)Cn2c3c(sc2=N)CCCC3)cc1 | 72% | EC50 (Mus musculus [2]): 4.16 µM; CI [5]: 5.88 µM
N=c1sc2ccccc2n1CC(=O)c1ccccc1 | 20% | –
N=c1sc2ccccc2n1CC(=O)c1ccc(-c2ccccc2)cc1 | 66% | EC50 (Mus musculus [2]): 7.26 µM; CI [6]: 8.76 µM
c1ccc(-c2cnc3sc4ccccc4n23)cc1 | 15% | –
Cc1ccc(-c2cn3c(n2)nc(Cl)c2ccccc23)cc1 | 46% | –
Cc1ccc(C(=O)CSc2nc3ccccc3s2)cc1 | 16% | –
c1ccc2c(c1)sc1nc(-c3ccc(C4CCCC4)cc3)cn12 | 36% | –
Cc1ccc(C(=O)Cn2c(=O)sc3ccccc32)cc1 | 30% | –
Cc1cn2c(n1)sc1ccccc12 | 22% | –
c1ccc(-c2cn3c(n2)sc2ccccc23)cc1 | 73% | EC50 (Mus musculus [2]): 10.2 µM; CI [7]: 12.32 µM
Cc1ccc(C(=O)Cn2c(=N)oc3ccc(Cl)cc32)cc1 | 19% | –
Cc1ccc(Cn2c(=N)sc3ccccc32)cc1 | 8% | –

Structure (SMILES) | Survival (Mus musculus [1]) | also measured
N=c1sc2ccccc2n1Cc1ccccc1 | 20% | –
Cc1ccc(-c2nc3c4ccccc4ncn3n2)cc1 | 17% | –
C#CCn1c(=N)sc2ccccc21 | 23% | –
Cc1ccc(-c2cn3c(n2)sc2ccccc23)cc1 | 73% | EC50 (Mus musculus [2]): 1.22 µM; CI [8]: 1.57 µM
Fc1ccc(-c2cn3c4c(sc3n2)CCCC4)cc1 | 33% | –
[N-]=[N+]=Nc1ccc(C(=O)Cn2c3c(sc2=N)CCCC3)cc1 | 56% | EC50 (Mus musculus [2]): 5.68 µM; CI [9]: 7 µM
CSC(=N)NC(=O)c1ccccc1NCC(=O)c1ccc(C)cc1 | 31% | –
c1ccc(-c2ccc(-c3cn4c5c(sc4n3)CCCC5)cc2)cc1 | 75% | EC50 (Mus musculus [2]): 3.79 µM; CI [10]: 5.16 µM
Cc1ccc(C(=O)Cn2c(=N)sc3ccccc32)cc1 | 21% | EC50 (Mus musculus [2]): > 10 µM
Cc1ccc(/C=N/Nc2ncnc3ccccc23)cc1 | 23% | –
O=[N+]([O-])c1ccc(-c2cn3c4c(sc3n2)CCCC4)cc1 | 11% | –
Fc1cccc(-c2cn3c4c(sc3n2)CCCC4)c1 | 34% | –
c1cc(N2CCCC2)ccc1-c1cn2c3c(sc2n1)CCCC3 | 50% | EC50 (Mus musculus [2]): > 10 µM
Nc1ccc(-c2cn3c4c(sc3n2)CCCC4)cc1 | 18% | –
Cc1ccc(C(=O)Cn2/c(=N/S(=O)(=O)c3ccccc3)sc3ccccc32)cc1 | 48% | –
c1ccc(-c2cn3c4c(sc3n2)CCCC4)cc1 | 19% | –
N=c1sc2c(n1CC(=O)c1ccc(F)cc1)CCCC2 | 48% | –
O=C(O)c1ccc(-c2cn3c4c(sc3n2)CCCC4)cc1 | 20% | –
N=c1sc2c(n1CC(=O)c1ccc(-c3ccc4ccccc4c3)cc1)CCCC2 | 58% | EC50 (Mus musculus [2]): 4.02 µM; CI [11]: 5.28 µM
Cc1ccc(C(=O)Cn2c3c(sc2=O)CCCC3)cc1 | 40% | –
N=c1sc2c(n1CC(=O)c1ccc(F)c(F)c1)CCCC2 | 40% | –
COc1ccc2c(c1)sc1nc(-c3ccc(C)cc3)cn12 | 68% | EC50 (Mus musculus [2]): 4.44 µM; CI [12]: 6.89 µM
N=c1sc2c(n1CC(=O)c1ccc(OC(=O)c3ccccc3)cc1)CCCC2 | 17% | –
N=c1sc2c(n1CC(=O)c1ccc(Cl)cc1)CCCC2 | 59% | EC50 (Mus musculus [2]): 5.37 µM; CI [13]: 8.82 µM
COc1ccc(C(=O)Cn2c3c(sc2=N)CCCC3)cc1 | 66% | EC50 (Mus musculus [2]): 7.54 µM
O=C(Oc1ccc(-c2cn3c4c(sc3n2)CCCC4)cc1)c1ccccc1 | 23% | –

Structure (SMILES) | Survival (Mus musculus [1]) | also measured
N=c1sc2c(n1CC(=O)c1ccc(Br)cc1)CCCC2 | 31% | –
Cc1ccc(-c2cn3c(n2)nc(O)c2ccccc23)cc1 | 28% | –
N=c1sc2c(n1CC(=O)c1ccc(C(F)(F)F)cc1)CCCC2 | 36% | –
COc1ccc(-c2cn3c4c(sc3n2)CCCC4)cc1 | 28% | –
Cc1ccc(C(=O)CNc2ncnc3ccccc23)cc1 | 32% | –
Cc1ccc(-c2cn3ccsc3n2)cc1 | 27% | –
Brc1ccc(-c2cn3c(n2)sc2ccccc23)cc1 | 22% | –
c1ccc(-c2ccc(-c3cn4c(n3)sc3ccccc34)cc2)cc1 | 59% | EC50 (Mus musculus [2]): 8.12 µM; CI [14]: 13.75 µM
N#Cc1ccc(C(=O)Cn2c3c(sc2=N)CCCC3)cc1 | 40% | –
Clc1ccccc1-c1cn2c3c(sc2n1)CCCC3 | 37% | –
Fc1ccc(-c2cn3c4c(sc3n2)CCCC4)cc1F | 44% | –
N=c1sc2c(n1CC(=O)c1cccc(F)c1)CCCC2 | 54% | EC50 (Mus musculus [2]): 9.69 µM
Clc1ccc(-c2cn3c4c(sc3n2)CCCC4)cc1 | 35% | –
N=c1sc2ccccc2n1CC(=O)c1ccc(C2CCCC2)cc1 | 33% | –
Cc1ccc(-c2nc3sc4c(n3c2Br)CCCC4)cc1 | 27% | –
CCOC(=O)Cn1c2c(sc1=N)CCCC2 | 27% | –
Cc1ccc(-c2cn3cnc4ccccc4c3n2)cc1 | 26% | –
N=c1sc2c(n1CC(=O)c1ccccc1)CCCC2 | 59% | EC50 (Mus musculus [2]): 6.06 µM; CI [15]: 7.91 µM
Brc1ccc(-c2cn3c4c(sc3n2)CCCC4)cc1 | 35% | –
N=c1sc2c(n1CC(=O)c1ccc([N+](=O)[O-])cc1)CCCC2 | 21% | –
CC(=O)N1C(c2ccc(C)cc2)N=C2c3ccccc3N=CN21 (stereo not drawn) | 23% | –
N=c1sc2c(n1CC(=O)c1ccc(Cl)c(Cl)c1)CCCC2 | 57% | EC50 (Mus musculus [2]): 7.28 µM; CI [16]: 13.7 µM
N=c1sc2ccccc2n1CC(=O)c1ccc(-c2ccc3ccccc3c2)cc1 | 62% | EC50 (Mus musculus [2]): > 10 µM
N=c1sc2ccccc2n1CC(=O)c1ccc(N2CCCC2)cc1 | 64% | EC50 (Mus musculus [2]): 9.84 µM; CI [17]: 34.83 µM
Cc1ccc(-c2cn3c(n2)sc2cc(O)ccc23)cc1 | 19% | –
Clc1ccc(-c2cn3c4c(sc3n2)CCCC4)cc1Cl | 36% | –
